{"data": "Assay results of several laboratories", "cell line": "HOP-92", "effect on": "cell growth or viability", "note": "Each line is one published result; the experiments were not run side by side."}
{"SMILES": "O=C1Nc2ccccc2C1=NNc1nnc2n1N=C(c1ccccc1)CS2", "method": "SRB", "concentration": "10 µM", "measurement": "inhibition", "result": "36%"}
{"SMILES": "COc1ccc(-c2ccc(-c3ccc(C(=N)N)nc3)s2)cc1Cl", "method": "SRB", "measurement": "GI50", "result": "1630 nM"}
{"SMILES": "CCc1n(Cc2ccc3ccccc3n2)cc[n+]1Cc1ccc2ccccc2c1", "method": "SRB", "measurement": "TGI", "result": "671 nM"}
{"SMILES": "O=C1NC(=NCc2cccs2)S/C1=C\\c1ccc2ncccc2c1", "measurement": "IC50", "result": "6040 nM"}
{"SMILES": "CCCCc1n(Cc2ccc3ccccc3n2)cc[n+]1Cc1ccc2ccccc2n1", "method": "SRB", "measurement": "TGI", "result": "3360 nM"}
{"SMILES": "COc1cccc(Oc2ccccc2NC(=O)CNC(=O)c2cccc3ccccc23)c1", "method": "SRB", "time": "48 h", "measurement": "GI50", "result": "204 nM"}
{"SMILES": "O=C1NCCc2[nH]c(-c3ccncc3)cc21", "measurement": "IC50", "result": "6400 nM"}
{"SMILES": "COc1ccc(C(=O)/C=C/c2cccc(Br)c2)cc1S(N)(=O)=O", "method": "SRB", "time": "48 h", "measurement": "GI50", "result": "1800 nM"}
{"SMILES": "COc1ccc(-c2ccc(-c3ccc(C(=N)N)nc3)s2)cc1", "method": "SRB", "measurement": "GI50", "result": "1500 nM"}
{"SMILES": "CCCc1n(Cc2ccc3ccccc3n2)cc[n+]1Cc1ccc2ccccc2n1", "method": "SRB", "measurement": "TGI", "result": "3230 nM"}
{"SMILES": "COc1ccc(C(=O)/C=C/c2cccnc2)cc1S(N)(=O)=O", "method": "SRB", "concentration": "10 µM", "measurement": "inhibition", "result": "44%"}
